Tests used:
[1] = biological target: T1, Sterol O-acyltransferase 1 (Rattus norvegicus) (UniProt O70536); assay: In vitro for inhibitory activity against Acyl coenzyme A:cholesterol acyltransferase 1 from rat liver microsomes at 50 uM
T1 sequence (whole entry): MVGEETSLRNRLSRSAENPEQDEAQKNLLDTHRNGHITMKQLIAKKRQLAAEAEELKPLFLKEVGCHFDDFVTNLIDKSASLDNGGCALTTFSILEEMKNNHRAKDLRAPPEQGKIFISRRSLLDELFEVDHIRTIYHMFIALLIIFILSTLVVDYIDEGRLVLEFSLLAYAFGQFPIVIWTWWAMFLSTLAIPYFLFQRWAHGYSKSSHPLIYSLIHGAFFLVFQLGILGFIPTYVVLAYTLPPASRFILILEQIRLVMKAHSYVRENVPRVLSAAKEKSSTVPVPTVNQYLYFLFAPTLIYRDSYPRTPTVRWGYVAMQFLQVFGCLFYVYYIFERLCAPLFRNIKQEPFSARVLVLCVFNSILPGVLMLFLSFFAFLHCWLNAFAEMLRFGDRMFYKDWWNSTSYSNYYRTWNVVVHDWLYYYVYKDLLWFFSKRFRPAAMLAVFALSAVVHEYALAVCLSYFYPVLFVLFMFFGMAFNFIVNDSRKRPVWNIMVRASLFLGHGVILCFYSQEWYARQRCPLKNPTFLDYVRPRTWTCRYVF
Procedure, shortened: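 Rat liver microsomes were used to measure ACAT activity as the formation of cholesteryl [3H]oleate from cholesterol and [3H]oleoyl CoA. Results are given as percent inhibition at a single concentration.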

Cricetinae gen. sp. [2] = assay: In vivo for cholesterol absorption inhibitory activity using 7-day cholesterol-fed hamster model (expressed as percent change in cholesteryl esters at 50 mg/kg/day); type: functional, Cricetulus griseus
Procedure, shortened: (§1)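 Hamsters were fed a high-cholesterol diet for 7 days and gavaged once daily with compound in 0.2 mL corn oil. On the last day, animals were sacrificed and hepatic and serum lipids were determined. Results are given as percent change in hepatic cholesteryl ester or serum cholesterol concentration versus diet-fed controls gavaged with corn oil without drug.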

Cricetinae gen. sp. [3] = assay: In vivo cholesterol absorption inhibitory activity using 7-day cholesterol-fed hamster model (expressed as percent change in serum cholesterol at 50 mg/kg/day); type: functional, Cricetulus griseus; procedure, shortened: as §1
Cricetinae gen. sp. [4] = assay: Compound was tested in vivo for Cholesterol absorption inhibitory activity by using 7-day cholesterol-fed hamster model.(change in % change in cholesteryl esters(tested at 50 mg/kg/day).; type: functional, Cricetulus griseus; procedure, shortened: as §1
Cricetinae gen. sp. [5] = assay: Compound was tested in vivo for Cholesterol absorption inhibitory activity by using 7-day cholesterol-fed hamster model.(change in serum cholesterol( tested at 50 mg/kg/day).; type: functional; procedure, shortened: as §1

inhibition [1] [%] | SMILES | Change (Cricetinae gen. sp. [2]) [%] | Change (Cricetinae gen. sp. [3]) [%] | Change (Cricetinae gen. sp. [4]) [%] | Change (Cricetinae gen. sp. [5]) [%]
53 | COc1ccc(N2C(=O)[C@H](CCCc3ccccc3)[C@H]2c2ccc(OC)c(OC)c2)cc1 | -33 | -11 |  | 
8 | COc1ccc(N2C(=O)[C@H](CCCc3ccccc3)[C@H]2c2ccc(O)cc2)cc1 | -48 | -16 |  | 
68 | CCOc1ccc([C@@H]2[C@@H](CCCc3ccccc3)C(=O)N2c2ccc(OC)cc2)cc1 | -98 | -52 |  | 
 | CCCCCCCCCC[C@@H]1C(=O)N(c2ccc(OC)cc2)[C@@H]1c1ccc(OC)cc1 |  |  | -15 | 0
39 | COc1ccc(N2C(=O)[C@@H](CCCc3ccccc3)[C@H]2c2cccc(OC)c2)cc1 | -54 | -19 |  | 
 | CCC(=O)Oc1ccc(N2C(=O)[C@H](CCCc3ccccc3)[C@H]2c2ccc(OC)cc2)cc1 |  |  | -54 | -22
79 | CCOc1ccc([C@@H]2[C@H](CCCc3ccccc3)C(=O)N2c2ccc(OC)cc2)cc1 | -93 | -48 |  | 
18 | COc1ccc(N2C(=O)[C@H](CCCc3ccccc3)[C@H]2c2ccc(C)cc2)cc1 | -21 | -20 |  | 
 | COc1ccc(N2C(=O)[C@H](CCCc3ccccc3)[C@H]2c2ccc(O)c(O)c2)cc1 |  |  |  | 0
59 | COc1ccc(N2C(=O)[C@H](CCCc3ccccc3)[C@H]2c2ccc(OC(C)C)cc2)cc1 | -94 | -38 |  | 
 | CCCCCCCCCC[C@H]1C(=O)N(c2ccc(OC)cc2)[C@@H]1c1ccc(OC)cc1 |  |  | -18 | 0
63 | COc1ccc(N2C(=O)[C@H](CCCc3ccccc3)[C@H]2c2ccc(N)cc2)cc1 | 0 | 0 |  | 
21 | COc1ccc(N2C(=O)[C@H](CCCc3ccccc3)[C@H]2c2cccc(OC)c2)cc1 | -24 | -17 |  | 
20 | COc1ccc(N2C(=O)[C@@H](CCCc3ccccc3)[C@H]2c2ccc(O)cc2)cc1 | -75 | -31 |  | 
 | COc1ccc(N2C(=O)[C@H](CCCc3ccccc3)[C@H]2c2ccc(NC(C)=O)cc2)cc1 | -26 | -4 |  | 
 | COc1ccc(C(=O)N2C(=O)[C@H](CCCc3ccccc3)[C@H]2c2ccc(OC)cc2)cc1 | 0 | -25 |  | 
 | CC[C@@]1(CCCc2ccccc2)C(=O)N(c2ccc(OC)cc2)[C@@H]1c1ccccc1 | 0 | 0 |  | 

inhibition [1] [%] | SMILES | Change (Cricetinae gen. sp. [2]) [%] | Change (Cricetinae gen. sp. [3]) [%] | Change (Cricetinae gen. sp. [4]) [%] | Change (Cricetinae gen. sp. [5]) [%]
21 | COc1ccc(N2C(=O)[C@H](CCCc3ccccc3)[C@H]2c2ccc([N+](=O)[O-])cc2)cc1 | 0 | -11 |  | 
 | COc1ccc([C@@H]2[C@@H](CCCc3ccccc3)C(=O)N2c2ccc(C#N)cc2)cc1 | -74 | -35 |  | 
 | COc1ccc([C@H]2N(c3ccc(OC)cc3)C(=O)[C@]2(Cc2ccccc2)c2ccccc2)cc1 | -15 | 23 |  | 
 | CCN(CC)c1ccc(N2C(=O)[C@H](CCCc3ccccc3)[C@H]2c2ccc(OC)cc2)cc1 | -95 | -51 |  | 
 | CC[C@]1(CCCc2ccccc2)C(=O)N(c2ccc(OC)cc2)[C@@H]1c1ccc(OC)cc1 | 0 | 0 |  | 
22 | COc1ccc(N2C(=O)[C@H](CCCc3ccccc3)[C@H]2c2ccccc2)cc1 | -15 | -6 |  | 
 | C=CCN1C(=O)[C@H](CCCc2ccccc2)[C@H]1c1ccc(OC)cc1 | 0 | 0 |  | 
 | COc1ccc([C@@H]2[C@@H](CCCc3ccccc3)C(=O)N2c2c(OC)cc(OC)cc2OC)cc1 | 0 | 0 |  | 
 | COc1ccc([C@@H]2[C@@H](CCCc3ccccc3)C(=O)N2c2ccc(Oc3ccccc3)cc2)cc1 | -49 | -28 |  | 
 | COc1ccc(N2C(=O)C(CCCc3ccccc3)C23c2ccc(OC)cc2-c2cc(OC)ccc23)cc1 (stereo not given) | -22 | -22 |  | 
 | COc1ccc([C@@H]2[C@@H](CCCc3ccccc3)C(=O)N2c2cccc(N)c2)cc1 | -54 | -25 |  | 
 | CCCCOc1ccc([C@@H]2[C@H](CCCc3ccccc3)C(=O)N2c2ccc(OC)cc2)cc1 | -70 | -15 |  | 
-6 | COc1ccc(N2C(=O)[C@H](CCCc3ccccc3)[C@H]2c2ccc(CO)cc2)cc1 | -46 | -21 |  | 
 | COc1ccc([C@@H]2[C@@H](CCc3ccccc3)C(=O)N2c2ccc(OC)cc2)cc1 | 0 | 0 |  | 
 | COc1ccc(N2C(=O)[C@H](CCCc3ccccc3)[C@H]2c2ccc(SC)cc2)cc1 | 0 | 0 |  | 
 | COc1ccc([C@H]2N(c3ccc(OC)cc3)C(=O)[C@@]2(Cc2ccccc2)c2ccccc2)cc1 | 16 | 16 |  | 
 | COc1ccc(N2C(=O)[C@H](CCCc3ccccc3)[C@H]2c2ccc(Oc3ccccc3)cc2)cc1 | -77 | -37 |  | 

From ChEMBL document CHEMBL1129795, “2-Azetidinone cholesterol absorption inhibitors: structure-activity relationships on the heterocyclic nucleus” (1996)
